In the array DNA melting data of Ke et al. (doi:10.1101/2024.01.08.574731) one finds folding enthalpy and Tm data, which are given here for 31 sequences.

The nature of data set [1]: folding enthalpy; higher = less favourable; fluorescence melt of hairpins on a sequencing array, two-state fit. The note with it: sodium 0.088 M. Put shortly:
(§1)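 With Cy3 and quencher oligos annealed, library hairpins on a sequenced MiSeq flow cell were imaged for Cy3 fluorescence in 50 mM Na-HEPES pH 8.0, 25 mM NaCl, in 2.5 °C steps up to 60 °C. Melting temperature and folding enthalpy were derived from bootstrapped two-state fits of signals normalised to pre-quench Cy3 and to control constructs. Four replicates were combined by inverse variance, with fitted temperatures raised by 9.35 °C to match UV melts.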

Data set [2] is described as follows: melting temperature; fluorescence melt of hairpins on a sequencing array, two-state fit, raised by 9.35 °C to match UV melts. The settings on record: sodium 0.088 M. Put shortly:
as §1

As to GCGCTCCGAAAGGACCGC (((.(((....))).))), the folding enthalpy in data set [1] was -44.6 kcal/mol. Besides, in data set [2], the Tm amounted to 53 °C.
In the same order, the values of GCGCTCGAAAGAGACCGC ((((((....)))..))) are -21.8 kcal/mol and 44.9 °C.
Take GCGCTCGAAAGAGCCGC ((((((....))).))): in data set [1], the folding enthalpy was -18.7 kcal/mol. Moreover, in data set [2], the Tm was determined as 62.4 °C.
Taken in the same sequence, the figures for GCGCTCGAAAGAGTACGC ((((((....)))..))) were -25.6 kcal/mol and 50 °C.
In the same order, the values of GCGCTGCGAAAGCACGC (((.(((....)))))) are -17.6 kcal/mol and 69.2 °C.
Taken in the same sequence, the figures for GCGCTGCGAAAGCGACGC (((..((....))..))) were -26.8 kcal/mol and 63.7 °C.
Turning to GCGCTGCGAAAGCGGGGC ((.(.((....)).).)), in data set [1], the folding enthalpy is -28.8 kcal/mol. In addition, in data set [2], the Tm is 67.8 °C.
In the same order, the values of GCGCTGCGAAAGCTACGC (((..((....))..))) are -23 kcal/mol and 55.8 °C.
Taken in the same sequence, the figures for GCGCTGGGAAACCAGCAC (.(((((....))))).) were -11.9 kcal/mol and 50.4 °C.
For GCGCTGGGAAACCAGTGC ((.((((....)))).)), in data set [1], the folding enthalpy is -45.9 kcal/mol. In addition, the Tm in data set [2] is 60.6 °C.
Taken in the same sequence, the figures for GCGCTTACGAAAGTACGC (((..(((....)))))) were -21.4 kcal/mol and 46.2 °C.
In the same order, the values of GCGCTTGCGAAAGCACGC (((..(((....)))))) are -15.9 kcal/mol and 55.2 °C.
In the same order, the values of GCGGAACGAAAGTTCGC (((.(((....)))))) are -24.4 kcal/mol and 58.9 °C.
Turning to GCGGAATCCCGC ((((....)))), the folding enthalpy in data set [1] was -22.1 kcal/mol. The Tm in data set [2] was determined as 53.9 °C.
Taken in the same sequence, the figures for GCGGAATCGAAAGATCGC (((..(((....)))))) were -25.8 kcal/mol and 45.5 °C.
For the sequence GCGGACACGAAAGTGCGC (((..(((....)))))), the folding enthalpy in data set [1] is -26.1 kcal/mol. For the same sequence, the Tm in data set [2] is 55.6 °C.
Taken in the same sequence, the figures for GCGGACCACCGC ((((....)))) were -24.2 kcal/mol and 59.9 °C.
Taken in the same sequence, the figures for GCGGACGAAAGTCAACGC ((((((....)))..))) were -42 kcal/mol and 54.3 °C.
Taken in the same sequence, the figures for GCGGACGAAAGTCTCGC ((((((....))).))) were -18.9 kcal/mol and 55.2 °C.
As to GCGGACGAAAGTCTTCGC ((((((....)))..))), the folding enthalpy in data set [1] is -23.4 kcal/mol. Moreover, the Tm in data set [2] turned out to be 45.9 °C.
As for GCGGACGCCGC ((((...)))), the folding enthalpy in data set [1] is -19.1 kcal/mol. Moreover, the Tm in data set [2] was 58.3 °C.
Taken in the same sequence, the figures for GCGGACGGAAACATCCGC (((((.(....).))))) were -39.2 kcal/mol and 52.9 °C.
In the same order, the values of GCGGACGGAAACGTCTGC ((.((((....)))).)) are -36.3 kcal/mol and 65.9 °C.
In the case of GCGGACTACCGC ((((....)))), in data set [1], the folding enthalpy was -27.9 kcal/mol. Besides, in data set [2], the Tm came out at 54 °C.
Taken in the same sequence, the figures for GCGGAGAAATCCGC (((((....))))) were -29.1 kcal/mol and 61.8 °C.
For GCGGAGCGAAAGCACTGC ((.(.((....)).).)), the folding enthalpy in data set [1] is -12.7 kcal/mol. For the same sequence, the Tm in data set [2] was 50 °C.
Taken in the same sequence, the figures for GCGGAGCGAAAGCATCGC (((..((....))..))) were -15.7 kcal/mol and 55.7 °C.
In the same order, the values of GCGGAGGACCGC ((((....)))) are -19.5 kcal/mol and 52.4 °C.
Taken in the same sequence, the figures for GCGGAGGCCGC ((((...)))) were -18 kcal/mol and 58.9 °C.
For GCGGATCACCGC ((((....)))), the folding enthalpy in data set [1] is -25.8 kcal/mol. In addition, the Tm in data set [2] is 59 °C.
With GCGGATCGAAAGATACGC (((.(((....))).))), the folding enthalpy in data set [1] was -40.3 kcal/mol. For the same sequence, in data set [2], the Tm was found to be 68.7 °C.
